Experimental data of several laboratories.
Target: Ribosomal protein S6 kinase beta-1 (RPS6KB1, Homo sapiens, UniProt P23443)

`Cn1cncc1[C@@](O)(COc1ccc(C#N)cc1-c1ccc(OC(F)(F)F)cc1)c1ccc(C#N)cc1` gave a remaining binding of 94% (cell-free assay; competition with immobilised ligand; 1 µM).
For `Cn1cc(-c2cccc(N3CCc4c(sc5c4CC(C)(C)C5)C3=O)c2CO)cc(Nc2ccncn2)c1=O`, the inhibition was 5% (enzyme activity; inhibitor; 1 µM).
For `N#CC1(c2ccccn2)CCN(Cc2cc(C(=O)O)c(=O)n3ccccc23)CC1`, the remaining binding was 96% (cell-free assay; competition with immobilised ligand; 1 µM).
For `C#Cc1n[nH]c2c(-c3cn([C@@H](C)c4ccccn4)c(=O)[nH]c3=O)cc(F)cc12`, the inhibition was 10.2% (enzyme activity; inhibitor; 0.1 µM).
`COc1ncccc1-c1cnn2ccc(N3CCN(C(=O)OC(C)C)CC3)nc12` gave a remaining binding of 100% (binding; competition with immobilised ligand; 1 µM).
For `O=c1[nH]c2ccccc2n1C1CCN(Cc2ccc(-c3[nH]c4cc5ncnc5cc4nc3-c3ccccc3)cc2)CC1`, the remaining signal was 101% (cell-free assay; 0.5 µM).
`C#Cc1n[nH]c2c(-c3cn([C@@H](C)c4ccccc4)c(=O)[nH]c3=O)cc(F)cc12` gave an inhibition of 18.6% (enzyme activity; inhibitor; 0.1 µM).
`Nc1ncc(-c2nc(N3CCOCC3)nc(N3CCOCC3)n2)c(C(F)F)n1` gave a remaining binding of 76% (binding; competition with immobilised ligand; 10 µM).
`COc1cc(Nc2ncc(F)c(Nc3ccc4c(n3)NC(=O)C(C)(C)O4)n2)cc(OC)c1OC` gave an inhibition of 81% (binding; 10 µM).
The remaining binding of `Cc1nn(C)cc1-c1nc2c(N3CCN(Cc4ccc(Cl)cc4)CC3)c(Cl)cnc2[nH]1` is reported as 92% (binding; competition with immobilised ligand; 1 µM).
`Cn1cc(-c2cc(F)cc(N3CCn4c(cc5c4CCCC5)C3=O)c2CO)cc(Nc2ccc(N3CCN(C4COC4)CC3)cn2)c1=O` gave an inhibition of 10% (enzyme activity; inhibitor; 0.1 µM).
The remaining activity of `CC(C)(C)c1cc(C=C(C#N)C#N)cc(Br)c1O` is reported as 91.3% (enzyme activity; inhibitor; 0.5 µM).
